Laboratory results published in ChEMBL document CHEMBL4346684, “Synthesis and structure-bactericidal activity relationships of non-ketolides: 9-Oxime clarithromycin 11,12-cyclic carbonate featured with three-to eight-atom-length spacers at 3-OH” (Eur J Med Chem, 2019).
Values after ≈ are worked out from the molar mass of the structure shown. Active and inactive are the calls of the source. No cut-off for these calls is given here.

Key:
Haemophilus influenzae [1] = assay: Antimicrobial activity against azithromycin-susceptible Haemophilus influenzae ATCC 49247 incubated in HTM broth medium for 20 to 24 hrs by two-fold microbroth dilution method; type: functional
Staphylococcus aureus [2] = assay: Antimicrobial activity against inducibly erythromycin-resistant and methicillin resistant Staphylococcus aureus PU32 expressing i-ermA incubated in CAMHB medium for 20 hrs by two-fold microbroth dilution method; type: functional; conditions: PU32, 20 h
Outline: (§1)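 Purified fresh Staphylococcus isolate at about 5×10^5 CFU/ml final in CAMHB, 35 °C for 20 h. Each run included ATCC strains and reference antibiotics as QC, plus an antibiotic-free growth control.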

Streptococcus pneumoniae [3] = assay: Bactericidal activity against mef-encoded erythromycin resistant Streptococcus pneumoniae PU09 assessed as reduction in colony formation incubated in CAMHB medium for 20 to 24 hrs followed by 24 hrs subculturing in the medium without test compound; type: functional
Staphylococcus aureus [4] = assay: Ratio of MBC to MIC for inducibly erythromycin-resistant and methicillin resistant Staphylococcus aureus PU32 expressing i-ermA; type: functional
Streptococcus pneumoniae [5] = assay: Antimicrobial activity against mef-encoded erythromycin resistant Streptococcus pneumoniae PU09 incubated in CAMHB medium for 20 to 24 hrs by two-fold microbroth dilution method; type: functional
Haemophilus influenzae [6] = assay: Bactericidal activity against azithromycin-susceptible Haemophilus influenzae ATCC 49247 assessed as reduction in colony formation incubated in HTM broth medium for 20 to 24 hrs followed by 24 hrs subculturing in the medium without test compound; type: functional
Staphylococcus aureus [7] = assay: Ratio of MBC to MIC for constitutively erythromycin resistant and methicillin-resistant Staphylococcus aureus PU20 expressing c-ermC; type: functional
Haemophilus influenzae [8] = assay: Ratio of MBC to MIC for azithromycin-susceptible Haemophilus influenzae ATCC 49247; type: functional
Streptococcus pyogenes [9] = assay: Ratio of MBC to MIC for inducibly erythromycin resistant Streptococcus pyogenes 01-968 expressing i-ermA; type: functional
Streptococcus pneumoniae [10] = assay: Ratio of MBC to MIC for erythromycin-susceptible Streptococcus pneumoniae ATCC 49619; type: functional
Streptococcus pneumoniae [11] = assay: Bactericidal activity against erythromycin-susceptible Streptococcus pneumoniae ATCC 49619 assessed as reduction in colony formation incubated in CAMHB medium for 20 to 24 hrs followed by 24 hrs subculturing in the medium without test compound; type: functional
Staphylococcus aureus [12] = assay: Antimicrobial activity against constitutively erythromycin resistant and methicillin resistant Staphylococcus aureus PU20 expressing c-ermC incubated in CAMHB medium for 20 hrs by two-fold microbroth dilution method; type: functional; conditions: PU20, 20 h; outline: as §1
Streptococcus pneumoniae [13] = assay: Antimicrobial activity against erythromycin-susceptible Streptococcus pneumoniae ATCC 49619 incubated in CAMHB medium for 20 to 24 hrs by two-fold microbroth dilution method; type: functional
Staphylococcus aureus [14] = assay: Bactericidal activity against constitutively erythromycin resistant and methicillin-resistant Staphylococcus aureus PU20 expressing c-ermC assessed as reduction in colony formation incubated in CAMHB medium for 20 hrs followed by 24 hrs subculturing in the medium without test compound; type: functional
Staphylococcus aureus [15] = assay: Bactericidal activity against inducibly erythromycin-resistant and methicillin resistant Staphylococcus aureus PU32 expressing i-ermA assessed as reduction in colony formation incubated in CAMHB medium for 20 hrs followed by 24 hrs subculturing in the medium without test compound; type: functional
Streptococcus pyogenes [16] = assay: Antimicrobial activity against inducibly erythromycin resistant Streptococcus pyogenes 01-968 expressing i-ermA incubated in CAMHB medium for 20 to 24 hrs by two-fold microbroth dilution method; type: functional
Streptococcus pyogenes [17] = assay: Bactericidal activity against inducibly erythromycin resistant Streptococcus pyogenes 01-968 expressing i-ermA assessed as reduction in colony formation incubated in CAMHB medium for 20 to 24 hrs followed by 24 hrs subculturing in the medium without test compound; type: functional
Streptococcus pyogenes [18] = assay: Antimicrobial activity against constitutively erythromycin resistant Streptococcus pyogenes A2 expressing c-erm incubated in CAMHB medium for 20 to 24 hrs by two-fold microbroth dilution method; type: functional
Outline: (§2)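 Purified fresh Streptococcus isolate at about 5×10^5 CFU/ml final in CAMHB with 5% horse serum, 35 °C for 20–24 h. […] Each run included ATCC strains and reference antibiotics as QC, plus an antibiotic-free growth control.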

Moraxella catarrhalis [19] = assay: Antimicrobial activity against erythromycin-susceptible Moraxella catarrhalis 13L332 incubated in CAMHB medium for 20 hrs by two-fold microbroth dilution method; type: functional; conditions: 13L332, 20 h
Outline: (§3)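 Clinical isolates and ATCC strains, purified by plate activation and used fresh; inoculum about 5×10^5 CFU/ml final. Grown in CAMHB at 35 °C for 20 h.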

Streptococcus pyogenes [20] = assay: Bactericidal activity against inducibly erythromycin resistant Streptococcus pyogenes 01-968 expressing i-ermA at 1XMIC incubated for 24 hrs by broth dilution method; type: functional, organism-based
Outline: (§4)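 Samples were taken at 1, 2, 4, 6, 8, 12 and 24 h, diluted and subcultured at 35 °C for 20–24 h. Colonies were counted and log CFU plotted against time; detection limit 300 CFU/mL.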

Staphylococcus aureus [21] = assay: Antimicrobial activity against inducibly erythromycin resistant Staphylococcus aureus PU64 expressing i-ermA incubated in CAMHB medium for 20 hrs by two-fold microbroth dilution method; type: functional; conditions: PU64, 20 h
Outline: (§5)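 Purified fresh Staphylococcus isolate at about 5×10^5 CFU/ml final in CAMHB, 35 °C for 20 h. […] Each run included ATCC strains and reference antibiotics as QC, plus an antibiotic-free growth control.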

Streptococcus pyogenes [22] = assay: Bactericidal activity against inducibly erythromycin resistant Streptococcus pyogenes 01-968 expressing i-ermA at 1XMIC incubated for 12 hrs by broth dilution method; type: functional, organism-based; outline: as §4
Streptococcus pneumoniae [23] = assay: Ratio of MBC to MIC for mef-encoded erythromycin resistant Streptococcus pneumoniae PU09; type: functional
Staphylococcus aureus [24] = assay: Antimicrobial activity against erythromycin-susceptible Staphylococcus aureus ATCC 29213 incubated in CAMHB medium for 20 hrs by two-fold microbroth dilution method; type: functional; conditions: ATCC 29213, 20 h; outline: as §3
Staphylococcus aureus [25] = assay: Antimicrobial activity against constitutively erythromycin resistant Staphylococcus aureus PU20 expressing c-ermC incubated in CAMHB medium for 20 hrs by two-fold microbroth dilution method; type: functional; conditions: PU20, 20 h; outline: as §5
Moraxella catarrhalis [26] = assay: Ratio of MBC to MIC for erythromycin-susceptible Moraxella catarrhalis 13L332; type: functional
Streptococcus pneumoniae [27] = assay: Antimicrobial activity against constitutively erythromycin resistant Streptococcus pneumoniae PU27 expressing c-erm incubated in CAMHB medium for 20 to 24 hrs by two-fold microbroth dilution method; type: functional; outline: as §2
Streptococcus pneumoniae [28] = assay: Bactericidal activity against mef-encoded erythromycin resistant Streptococcus pneumoniae PU09 at 1 to 16xMIC incubated for 1 to 24 hrs by broth dilution method; type: functional, organism-based; outline: as §4
Streptococcus pyogenes [29] = assay: Antimicrobial activity against erythromycin-susceptible Streptococcus pyogenes A3 incubated in CAMHB medium for 20 to 24 hrs by two-fold microbroth dilution method; type: functional
Streptococcus pneumoniae [30] = assay: Bactericidal activity against erythromycin-susceptible Streptococcus pneumoniae ATCC 49619 assessed as log reduction in bacterial CFU at 1 to 16XMIC incubated for 1 to 24 hrs by broth dilution method; type: functional
Outline: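 Samples taken at 1, 2, 4, 6, 8, 12, 24 h, diluted and plated, colonies counted after 20-24 h at 35 °C; log CFU plotted against time. Detection limit 300 CFU/mL.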

Staphylococcus aureus [31] = assay: Antimicrobial activity against inducibly erythromycin-resistant Staphylococcus aureus PU32 expressing i-ermA incubated in CAMHB medium for 20 hrs by two-fold microbroth dilution method; type: functional; conditions: PU32, 20 h; outline: as §5
Moraxella catarrhalis [32] = assay: Bactericidal activity against erythromycin-susceptible Moraxella catarrhalis 13L332 assessed as reduction in colony formation incubated in CAMHB medium for 20 hrs followed by 24 hrs subculturing in the medium without test compound; type: functional
[33] = test system: Staphylococcus epidermidis; assay: Antimicrobial activity against Staphylococcus epidermidis E1 incubated in CAMHB medium for 20 hrs by two-fold microbroth dilution method; type: functional; conditions: E1, 20 h; outline: as §3

Compound | MIC (Staphylococcus aureus [2]) [µg/mL] | MBC (Streptococcus pneumoniae [3]) [µg/mL] | Ratio (Staphylococcus aureus [4]) | MIC (Streptococcus pneumoniae [5]) [µg/mL] | Ratio (Staphylococcus aureus [7]) | Ratio (Streptococcus pyogenes [9]) | Ratio (Streptococcus pneumoniae [10]) | MBC (Streptococcus pneumoniae [11]) [µg/mL] | MIC (Staphylococcus aureus [12]) [µg/mL] | MIC (Streptococcus pneumoniae [13]) [µg/mL] | MBC (Staphylococcus aureus [14]) [µg/mL] | MBC (Staphylococcus aureus [15]) [µg/mL] | MIC (Streptococcus pyogenes [16]) [µg/mL] | MBC (Streptococcus pyogenes [17]) [µg/mL] | MIC (Moraxella catarrhalis [19]) [µg/mL] | Ratio (Moraxella catarrhalis [26]) | MBC (Moraxella catarrhalis [32]) [µg/mL] | also measured
CC[C@H]1OC(=O)[C@H](C)[C@@H](OC(=O)CCNCCCc2ccc(-n3ccnc3)cc2)[C@H](C)[C@@H](O[C@@H]2O[C@H](C)C[C@H](N(C)C)[C@H]2O)[C@](C)(OC)C[C@@H](C)/C(=N\OC)[C@H](C)[C@H]2OC(=O)O[C@@]21C | 64 (≈ 71.1 µM) | 8 (≈ 8.89 µM) | 2 | 4 (≈ 4.44 µM) | >4 | 2 | 2 | 4 (≈ 4.44 µM) | 64 (≈ 71.1 µM) | 2 (≈ 2.22 µM) | > 256 | 128 (≈ 142 µM) | 16 (≈ 17.8 µM) | 32 (≈ 35.6 µM) | – | – | – | MIC (Haemophilus influenzae [1]): 256 µg/mL (≈ 284 µM); MBC (Haemophilus influenzae [6]): 256 µg/mL (≈ 284 µM); Ratio (Haemophilus influenzae [8]): 1
CC[C@H]1OC(=O)[C@H](C)C(=O)[C@H](C)[C@@H](O[C@@H]2O[C@H](C)C[C@H](N(C)C)[C@H]2O)[C@](C)(OC)C[C@@H](C)C(=O)[C@H](C)[C@H]2N(CCCCn3cnc(-c4cccnc4)c3)C(=O)O[C@]12C [TELITHROMYCIN] | 0.25 (≈ 0.308 µM) | 1 to 4 (≈ 1.23 to 4.93 µM) | >=4 - 8 | 0.25 to 1 (≈ 0.308 to 1.23 µM) | – | 4 - 8 | 1 - 4 | 0.031 to 0.125 (≈ 0.0382 to 0.154 µM) | > 256 | – | > 256 | 1 to 2 (≈ 1.23 to 2.46 µM) | 0.031 to 0.062 (≈ 0.0382 to 0.0764 µM) | 0.13 to 0.5 (≈ 0.16 to 0.616 µM) | 0.125 (≈ 0.154 µM) | 4 | 0.5 (≈ 0.616 µM) | MIC (Streptococcus pyogenes [18]): 32 µg/mL (≈ 39.4 µM); Activity (Streptococcus pyogenes [20]): inactive; MIC (Staphylococcus aureus [21]): 0.125 µg/mL (≈ 0.154 µM); Activity (Streptococcus pyogenes [22]): Active; Ratio (Streptococcus pneumoniae [23]): 4 - 8; MIC (Staphylococcus aureus [24]): 0.125 µg/mL (≈ 0.154 µM); MIC (Staphylococcus aureus [25]): > 256 µg/mL; MIC (Streptococcus pneumoniae [27]): ≤ 0.032 µg/mL; Activity (Streptococcus pneumoniae [28]): Active; MIC (Streptococcus pyogenes [29]): ≤ 0.032 µg/mL; Activity (Streptococcus pneumoniae [30]): 3 log10CFU; MIC (Staphylococcus aureus [31]): 0.125 µg/mL (≈ 0.154 µM); MIC [33]: 0.125 µg/mL (≈ 0.154 µM)
CC[C@H]1OC(=O)[C@H](C)[C@@H](OCC#Cc2ccc(C(=O)c3ccccc3)s2)[C@H](C)[C@@H](O[C@@H]2O[C@H](C)C[C@H](N(C)C)[C@H]2O)[C@](C)(OC)C[C@@H](C)/C(=N\OC)[C@H](C)[C@H]2OC(=O)O[C@@]21C | > 256 | 8 (≈ 9.21 µM) | – | 4 (≈ 4.6 µM) | >8 | 2 | 2 | 16 (≈ 18.4 µM) | 32 (≈ 36.8 µM) | 8 (≈ 9.21 µM) | > 256 | > 256 | 4 (≈ 4.6 µM) | 8 (≈ 9.21 µM) | 8 (≈ 9.21 µM) | 2 | 16 (≈ 18.4 µM) | –
